# STAT3 inh: IL-6 driven STAT3 reporter inhibitors, primary screen, U3A cells, luciferase, luminescence, MLSCN library | IL-6 STAT3-luciferase reporter; host cell line lacks STAT1 | hit rate 0.89% among 190,000 | AID 862, 2007 | inhibition, % at 5.5 µM;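 active means inhibition above the mean inhibition across all screened compounds plus 3 SD, cut at about 44% in these data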;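 further: 0% = DMSO only wells and 100% = 100 µM nifuroxazide control wells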
# STAT3 act-1: IL-6 driven STAT3 reporter potentiators, primary screen, U3A cells, luciferase, luminescence, MLSCN library | IL-6 STAT3-luciferase reporter; 100% = signal with IL-6 EC80 alone | activation (% of control), % at 5.6 µM | hit rate 0.91% among 190,000;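 active means activation above the screen-wide mean of compound activation plus 3 SD, cut at about 130% in these data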;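 further: 0% = background luminescence of wells with medium and substrate only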
#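 Test system: human U3A cells carrying STAT3-luciferase construct; control set: IL-6-only wells as 100% reference; timing: compound pre-incubation 1 h before IL-6, then 6 h stimulation at 37 °C; also added: IL-6 stimulus at 33 ng/mL final; evaluation: % activation versus median of IL-6-stimulated wells; detection: reporter luminescence signal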
# STAT1 inh: STAT1 signaling inhibitors, primary screen, cell-based, HTS, luciferase reporter; NIH 3T3 STAT1-luciferase reporter, IFN-gamma, luminescence; inhibition, % at 5.5 µM; hit rate 0.35% among 200,000; AID 920, 2007;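 active means inhibition above a set limit, the mean inhibition across all tested compounds plus 3 SD, cut at about 34% in these data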;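 further: 0% = IFN-gamma with DMSO and 100% = IFN-gamma with 300 µM nifuroxazide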
# STAT1 act-1: STAT1 signaling activators, primary screen, cell-based, HTS, luciferase reporter. hit rate 2.6% among 200,000. activation (% of control), % at 5.5 µM. AID 932, 2007. NIH 3T3 STAT1-luciferase reporter, IFN-gamma, luminescence; 100% = IFN-gamma alone, no compound;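 active means activation above the screen-wide mean activation plus 3 SD, cut at about 130% in these data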;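 further: raw ratio to IFN-gamma control signal so 100% means no change and 0% no light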
# NF-kB neuron act: activators of NF-kB expression in neurons, primary screen, cell-based, HTS. human neuronal cells, NF-kB reporter expression; hits give high values. fold change at 12.5 µM. hit rate 1.6% among 190,000; in the data active means fold change above about 3.3
# APP 5'UTR act: activators of APP 5'UTR luciferase reporter, primary screen, SH-SY5Y cells; SH-SY5Y APP 5'UTR luciferase reporter, luminescence; zero percent = DMSO vehicle wells; activation, % at 2 µM; hit rate 1% among 190,000;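 active means activation above a set limit, based on mean plus 3 SD of controls, cut at about 140% in these data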
# STAT3 act-2: STAT3 reporter potentiators, retest of hits, confirmation, U3A cells, luciferase, luminescence; shares compounds with STAT3 act-1; IL-6 potentiation; U3A cells lack STAT1; 100 means same as IL-6 alone; potentiation (% of control), % at 5.7 µM; hit rate 64% among 1,200;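 active means percent activation of the STAT3 luciferase reporter above a set limit taken from the earlier primary screen, cut at about 130% in these data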;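 further: 0% = background signal of medium plus substrate and 100% = median of IL-6 with DMSO wells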
# NFkB act STAT3ct: NF-kB reporter activators in human cells, counter-screen for STAT3 activator project; shares compounds with STAT3 act-1; NF-kappaB reporter activation; activation (% of control), % at 5.7 µM; hit rate 11% among 1,200; AID 1309, 2008; in the data active means activation above about 120%;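 further: reporter induced by TNF-alpha stimulation; 100% = median of stimulated DMSO wells and 0% = no signal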
# STAT1 act-2: STAT1 reporter activators, IFN-gamma induced, counter-screen for STAT3 activator project, cell-based, NIH 3T3, luciferase luminescence; shares compounds with STAT3 act-1; NIH 3T3 STAT1-luciferase reporter; activation (% of control), % at 5.7 µM; hit rate 13% among 1,200; AID 1318, 2008;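 active means activation above the solvent-only control well mean plus 3 SD, set per screening run, cut at about 120% in these data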;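 further: 100% = IFN-gamma with DMSO median signal so 100% means no change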
# Active calls of the source: *; i = inactive; . = no result given. This is a sample that favours compounds with a hit; in the whole collection about 4.9% have one here.
SMILES,STAT3 inh,STAT3 act-1,STAT1 inh,STAT1 act-1,NF-kB neuron act,APP 5'UTR act,STAT3 act-2,NFkB act STAT3ct,STAT1 act-2
Cc1cc(NC(=O)Cc2cccs2)no1,-47,143*,1,99,1.3,-1,131,108,100
Cc1ccc(NC(=O)c2c(Cl)n(C)c3ccccc23)cc1,-68,170*,-9,108,1.7,37,190*,123*,132*
Cc1nc(NC(=O)c2ccco2)sc1-c1csc(Nc2ccc(Cl)cc2)n1,-56,146*,2,98,0.96,5,124,102,101
CCC(=O)Oc1oc(-c2ccccc2)nc1C=Nc1ccccc1OC,-50,144*,-1,101,1,14,129,115,99
NC(=S)N/N=C/c1ccc(-c2ccc(Cl)c(Cl)c2)o1,-103,191*,-2,102,1.1,-10,145*,109,111
NC(=O)c1ncc(C(F)(F)F)cc1Oc1ccc(C(F)(F)F)cc1,0,106,-7,107,1.1,.,.,.,.
CCCc1cc(C(=O)O)c2ccccc2n1,3,95,0,100,1.1,-6,.,.,.
CCOc1cccc(NC(=O)C2CC(=O)N(c3ccc(F)cc3)C2)c1 (stereo unspecified),3,101,-1,99,0.91,-6,.,.,.
Oc1ccccc1-c1nnc(SCCN2CCOCC2)n1Cc1ccccc1,-80,168*,1,99,1.1,-37,147*,106,105
Cc1nc2nc(-c3ccc(Cl)cc3)nn2c(C)c1Cl,-84,167*,9,92,1.9,9,164*,118,124*
CN(C)C(=O)N1CCC(C(=O)NCc2cccs2)CC1,-49,145*,1,98,1.2,2,95,102,100
Cc1ccc(C)c(NC(=S)c2nc3ccccc3s2)c1,-53,142*,-4,104,1.4,19,203*,127*,130*
Cc1cc(C)c(NC(=O)CS(=O)CC(=O)NCC2CCCO2)c(C)c1 (stereo unspecified),-46,140*,1,99,1,0,124,106,104
CCNC(=O)OCc1cn(-c2ccc(Cl)cc2)nn1,14,95,-6,106,1.4,15,.,.,.
O=C1c2cccc3cccc(c23)C(=O)N1CCCN1CCN(c2ccc(F)cc2)CC1,29,76,-2,100,1,-10,.,.,.
CCOCCCNCc1ccc(OCc2ccccc2C)c(OC)c1,2,98,-3,103,1.1,3,.,.,.
COc1ccc(O)c(/C=N/n2c(-c3ccco3)csc2=Nc2cccnc2)c1,-5,103,-4,104,0.96,1,.,.,.
CC1Oc2ccccc2OC1C(=O)Nc1ccccn1 (stereo unspecified),-64,156*,7,92,0.95,21,144*,103,90
CN(C)S(=O)(=O)NCc1ccc2c(c1)OCO2,9,96,-7,106,2.7,1,.,.,.
Cc1cccc(Nc2nnc(SC/C(O)=C(\C#N)c3nc4ccccc4[nH]3)s2)c1,-55,143*,10,91,0.92,0,153*,102,95
CSc1nsc(SCC(=O)NC2CCCCC2)n1,-35,137*,0,100,1.4,0,128,110,114
O=C1c2ccccc2C(=O)N1OCc1ccccc1,-40,137*,-10,109,1.1,14,114,103,105
O=C(O)c1cc(-c2c[nH]c3ccccc23)nc2ccc3ccccc3c12,-49,142*,11,89,1.2,11,163*,112,100
N#CCCn1nc(-c2ccc([N+](=O)[O-])cc2)cc1Nc1ccccc1NC(=O)C(F)(F)F,-4,100,-4,104,1.3,-20,.,.,.
Cc1ccc(NC(=O)c2ccc(COc3ccc4c(c3)CCC4)cc2)c(C)c1,2,98,-6,106,0.96,-6,.,.,.
SMILES,STAT3 inh,STAT3 act-1,STAT1 inh,STAT1 act-1,NF-kB neuron act,APP 5'UTR act,STAT3 act-2,NFkB act STAT3ct,STAT1 act-2
Cc1cc(NC(=O)C2CC2)n(-c2nc3ccccc3s2)n1,-70,160*,-20,117,1.5,-9,154*,108,112
O=c1cc(-c2ccccc2)nc2n1Cc1ccccc1-2,-66,155*,-15,107,0.74,-4,133*,114,118
O=S(=O)(c1ccccc1)n1ccc2ccccc21,-41,139*,1,99,1,12,126,102,99
CCn1c(SCc2nc3ccccc3s2)nnc1-c1cccs1,-40,142*,-19,117,1.1,56,143*,115,129*
Cc1ccc(C(=O)N2CCN3C(=O)c4ccccc4C23c2ccc(Cl)cc2)cc1 (stereo unspecified),i,559*,22,82,1.5,2,487*,126*,77
CC(=O)c1sc2nc(-c3cccs3)cc(C(F)(F)F)c2c1N,-63,162*,3,97,1.1,0,146*,103,96
COc1cccc(C2Cc3ccccc3C(=O)O2)c1 (stereo unspecified),16,87,-3,103,1.3,-10,.,.,.
N#C/C(=C\c1ccco1)Sc1nc2ccccc2s1,-45,138*,-4,104,1.2,0,122,107,103
OC1(c2ccccc2)c2ccccc2-c2ncccc21 (stereo unspecified),-41,137*,-4,103,1.1,-8,134*,98,100
CC(C)N(C(=O)CSc1nnnn1-c1ccc2c(c1)OCO2)C(C)C,-2,104,-8,107,1.1,24,.,.,.
Cc1csc(Nc2cccc3ccccc23)n1,16,88,-4,104,1.4,22,.,.,.
Cc1cc2ccc(C)c(C)c2nc1SCC(=O)c1cccs1,-66,160*,21,81,0.71,-2,134*,100,91
O=C(COc1ccccc1CNCc1ccccc1)Nc1ccccc1,-51,143*,-6,102,1,.,123,111,105

# Assay outcomes (PubChem)
